# Calls of active or inactive are those of the source. The calls are words filed in the database; no cut-off is given here.
# System: PC-3
# Test: Anticancer activity against human PC3 cells xenografted in sc dosed SCID mouse assessed as inhibition of tumor growth at 80 mg/kg, ip qd for 14 days
# Type: functional
# Conditions: PC-3, sc, 336 h
# Procedure, shortened: (§1)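 PC-3 xenografts in SCID mice; calipers tracked tumor volume once palpable, and dosing began at an average volume of ~50–100 mm³. Groups of 5 mice received one intraperitoneal dose daily for 14 days, formulated in 15% PEG 400, 5% EtOH and 80% H₂O, alongside a vehicle-only group. Tumor size and body weight were recorded every two days for 28 days; tumor size given as mean ± S.E.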
row,Structure (SMILES),inhibition in vivo at 80 mg/kg [%]
1,O=C(O[C@@H]1Cc2c(O)cc(O)cc2O[C@@H]1c1cc(O)c(O)c(O)c1)c1cc(O)c(O)c(O)c1 [EPIGALOCATECHIN GALLATE],32

# Organism: Rattus norvegicus
# Test: Inhibition of rat liver microsomal Steroid 5-alpha-reductase at 5 uM after 30 mins by scintillation counting
# Conditions: not given
# Procedure, shortened: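 Rat liver microsomal 5α-reductase (types 1 and 2) was incubated with 35 nM [³H]testosterone, 1.0 mM NADPH, 1 mM DTT and 40 mM potassium phosphate pH 6.5. Steroids were separated by TLC and the spots extracted with ethyl acetate for scintillation counting. Percent inhibition was taken at a single fixed test concentration.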
row,Structure (SMILES),inhibition [%]
1,C/C=C(\C)C(=O)O[C@@H]1Cc2c(O)cc(O)cc2O[C@@H]1c1cc(O)c(O)c(O)c1,29.1
2,CCCCCC(=O)O[C@@H]1Cc2c(O)cc(O)cc2O[C@@H]1c1cc(O)c(O)c(O)c1,46
3,CCCCCCCCCCCCCCCCCCCCCC(=O)O[C@@H]1Cc2c(O)cc(O)cc2O[C@@H]1c1cc(O)c(O)c(O)c1,28.3
4,CCCC(=O)O[C@@H]1Cc2c(O)cc(O)cc2O[C@@H]1c1cc(O)c(O)c(O)c1,35
5,CCCCCCCCCCCCCCCCCCCC(=O)O[C@@H]1Cc2c(O)cc(O)cc2O[C@@H]1c1cc(O)c(O)c(O)c1,47.9
6,O=C(Nc1ccc2ccccc2c1)O[C@@H]1Cc2c(O)cc(O)cc2O[C@@H]1c1cc(O)c(O)c(O)c1,28.7
7,COc1cc(OC)c2c(c1)O[C@H](c1cc(OC)c(OC)c(OC)c1)[C@H](OC(=O)c1cc(OC)c(OC)c(OC)c1)C2,8.4
8,Cc1ccc(NC(=O)O[C@@H]2Cc3c(O)cc(O)cc3O[C@@H]2c2cc(O)c(O)c(O)c2)cc1,0.8
9,CC(C)=CC(=O)O[C@@H]1Cc2c(O)cc(O)cc2O[C@@H]1c1cc(O)c(O)c(O)c1,36
10,CC(=O)O[C@@H]1Cc2c(O)cc(O)cc2O[C@@H]1c1cc(O)c(O)c(O)c1,3
11,CC(=O)Oc1cc(OC(C)=O)c2c(c1)O[C@H](c1cc(OC(C)=O)c(OC(C)=O)c(OC(C)=O)c1)[C@H](OC(=O)c1cc(OC(C)=O)c(OC(C)=O)c(OC(C)=O)c1)C2,0.5
12,CCCCCCCC(=O)O[C@@H]1Cc2c(O)cc(O)cc2O[C@@H]1c1cc(O)c(O)c(O)c1,49.3
13,O=C(Nc1ccc(Cl)cc1)O[C@@H]1Cc2c(O)cc(O)cc2O[C@@H]1c1cc(O)c(O)c(O)c1,19.1
14,C#CCCCC(=O)O[C@@H]1Cc2c(O)cc(O)cc2O[C@@H]1c1cc(O)c(O)c(O)c1,48.8

# System: PC-3
# Test: Anticancer activity against human PC3 cells xenografted in sc dosed SCID mouse assessed as inhibition of tumor growth at 20 mg/kg, ip qd for 14 days
# Type: functional
# Conditions: not given
# Procedure, shortened: as §1
row,Structure (SMILES),inhibition
1,O=C(O[C@@H]1Cc2c(O)cc(O)cc2O[C@@H]1c1cc(O)c(O)c(O)c1)c1cc(O)c(O)c(O)c1 [EPIGALOCATECHIN GALLATE],inactive

# Same assay, conditions: PC-3, sc, 336 h, route subcutaneous
row,Structure (SMILES),inhibition in vivo at 20 mg/kg [%]
1,CCCCCC/C=C\CCCCCCCC(=O)O[C@@H]1Cc2c(O)cc(O)cc2O[C@@H]1c1cc(O)c(O)c(O)c1,38

# Molecular target: not listed separately
# Test: Inhibition of rat liver microsomal Steroid 5-alpha-reductase after 30 mins by scintillation counting
# Conditions: not given
# Procedure, shortened: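 Rat liver microsomes containing both type 1 and type 2 5α-reductase. [³H]T and [³H]DHT spots were separated by TLC, cut out and extracted with ethyl acetate, then counted by liquid scintillation.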
row,Structure (SMILES),IC50 [nM]
1,CCCCCC/C=C\CCCCCCCC(=O)O[C@@H]1Cc2c(O)cc(O)cc2O[C@@H]1c1cc(O)c(O)c(O)c1,480
2,CC(C)(C)C1CCC(C(=O)O[C@@H]2Cc3c(O)cc(O)cc3O[C@@H]2c2cc(O)c(O)c(O)c2)CC1 (some centres not stated),1190
3,CC/C=C\C/C=C\C/C=C\CCCCCCCC(=O)O[C@@H]1Cc2c(O)cc(O)cc2O[C@@H]1c1cc(O)c(O)c(O)c1,780
4,CC1=C(/C=C/C(C)=C/C=C/C(C)=C/C(=O)O[C@@H]2Cc3c(O)cc(O)cc3O[C@@H]2c2cc(O)c(O)c(O)c2)C(C)(C)CCC1,760
5,CCCCCCCCCCCC(=O)O[C@@H]1Cc2c(O)cc(O)cc2O[C@@H]1c1cc(O)c(O)c(O)c1,770
6,O=C(O[C@@H]1Cc2c(O)cc(O)cc2O[C@@H]1c1cc(O)c(O)c(O)c1)c1cc(O)c(O)c(O)c1 [EPIGALOCATECHIN GALLATE],6290
7,O=C(O[C@@H]1Cc2c(O)cc(O)cc2O[C@@H]1c1cc(O)c(O)c(O)c1)c1ccc(Cl)cc1,1600
8,CCCCCCCCCC(=O)O[C@@H]1Cc2c(O)cc(O)cc2O[C@@H]1c1cc(O)c(O)c(O)c1,2940
9,CCCCCCC/C=C/C(=O)O[C@@H]1Cc2c(O)cc(O)cc2O[C@@H]1c1cc(O)c(O)c(O)c1,2470
10,Cc1ccc(C(=O)O[C@@H]2Cc3c(O)cc(O)cc3O[C@@H]2c2cc(O)c(O)c(O)c2)cc1,1320
11,CCCCCCCCCCCCCCCC(=O)O[C@@H]1Cc2c(O)cc(O)cc2O[C@@H]1c1cc(O)c(O)c(O)c1,530
12,CCCCCCCCCCCCCCCCCC(=O)O[C@@H]1Cc2c(O)cc(O)cc2O[C@@H]1c1cc(O)c(O)c(O)c1,730
13,CCCCCCCCCCCCCC(=O)O[C@@H]1Cc2c(O)cc(O)cc2O[C@@H]1c1cc(O)c(O)c(O)c1,600
14,CCCCCCCC/C=C\CCCCCCCC(=O)O[C@@H]1Cc2c(O)cc(O)cc2O[C@@H]1c1cc(O)c(O)c(O)c1,740
15,CC(C)=CCC/C(C)=C/C(=O)O[C@@H]1Cc2c(O)cc(O)cc2O[C@@H]1c1cc(O)c(O)c(O)c1,2240
